# Screening results from PubChem BioAssay.
# A selection: hits, their analogues and other compounds. The true share with any hit is near 3.8%.
# KCNK9 inh = human KCNK9 channel inhibition. Q9NPC2. HEK293 KCNK9, FluxOR thallium flux fluorescence; hits give low values. B-score at 10 µM. hit rate 1.2% among 310,000. AID 488922;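 active = ratio B-score over 3 SD below the library mean, with starting fluorescence within 5 SD of its mean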;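 also: negative B-score means less thallium flux so channel inhibition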
# hERG protect = compounds protecting human hERG from proarrhythmic drug block; Q12809; CHO-hERG, FluxOR thallium flux, dofetilide IC70 present; activation (rescue from dofetilide block), less the hit threshold, % at 10 µM; hit rate 0.51% among 310,000;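 active = activation above the mean of controls blocked by dofetilide plus 5 SD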;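 also: thallium influx through hERG after potassium depolarization seen as dye fluorescence rise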
# Kir21 block = Kir2.1 (mouse) channel inhibition; HEK293-Kir2.1, FluxOR thallium flux fluorescence; hits give low values; hit rate 0.85% among 310,000; AID 1672; B-score at 10 µM; P35561;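 active = fluorescence ratio B-score at or below minus 3 SD of library scores, with starting-brightness B-score within 2 SD, cut at about -4.2 in these data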;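 also: channel flux triggered by added potassium and thallium sulfate stimulus; B-score of peak minus minimum fluorescence over baseline after thallium stimulus; more negative B-score means stronger Kir2.1 block with less thallium influx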
# KCNK3 inh = human KCNK3 channel inhibition, primary screen; O14649; CHO-KCNK3 thallium flux, FluxOR fluorescence; hits give low values; B-score at 10 µM; hit rate 0.84% among 340,000; AID 602410;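 active = B-score under library mean minus 4 SD, starting fluorescence ratio at most library mean plus 5 SD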;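 also: more negative B-score means stronger inhibition of thallium flux through KCNK3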
# Target sequence (O14649 whole entry, looked up): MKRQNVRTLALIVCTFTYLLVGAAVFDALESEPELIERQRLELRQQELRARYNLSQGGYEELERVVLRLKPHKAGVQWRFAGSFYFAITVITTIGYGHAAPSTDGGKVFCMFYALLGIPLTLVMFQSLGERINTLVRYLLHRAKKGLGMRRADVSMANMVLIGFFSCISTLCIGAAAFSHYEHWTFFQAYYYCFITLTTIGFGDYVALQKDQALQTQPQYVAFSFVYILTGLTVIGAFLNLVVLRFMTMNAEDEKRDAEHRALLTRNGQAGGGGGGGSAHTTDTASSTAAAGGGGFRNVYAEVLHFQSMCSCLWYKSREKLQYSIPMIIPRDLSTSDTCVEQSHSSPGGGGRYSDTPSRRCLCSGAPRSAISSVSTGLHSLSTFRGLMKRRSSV
# KCNQ1 inh = inhibitors of human KCNQ1 potassium channel | B-score at 10 µM | CHO-K1 KCNQ1, FluxOR thallium flux fluorescence; hits give high values | hit rate 1.3% among 310,000 | P51787 | AID 2642;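 active = compounds whose thallium flux B-score, printed positive for inhibition, exceeds three library SD while starting fluorescence stays within three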;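 also: channel opened by potassium depolarization with thallium stimulus after 20 min compound exposure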
# KCNQ1 act = potentiators or activators of human KCNQ1 potassium channel; P51787; CHO-K1 KCNQ1, thallium flux FluxOR fluorescence; hits give high values; B-score at 10 µM; hit rate 0.35% among 310,000; AID 2648;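 active = fluorescence ratio B-score, a plate-corrected score, at least three library SD, with initial intensity B-score within 5 SD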
#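 Assay system: CHO-K1 cells stably expressing KCNQ1; Medium: assay buffer with matched DMSO; Also added: K+/Tl+ depolarizing stimulus; Dosing: single dose; Timing: dye 90 min, compound 20 min, room temperature; Measured by: kinetic FluxOR thallium fluorescence, 10-s 1-Hz baseline, 110-s post-stimulus read; Read-out: peak-minus-minimum fluorescence over initial fluorescence, negative-control normalized, B-scored.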
# KCNK3 inh conf = human KCNK3 channel inhibition, confirmation assay. shares compounds with KCNK3 inh. CHO-KCNK3 thallium flux, FluxOR fluorescence; 0% buffer, 100% carvedilol maximal block. ratio percent of control, % at 10 µM. hit rate 99% among 2,400. AID 651638;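 active = ratio percent of control, averaged over triplicates, above buffer control mean plus 5 SD, cut at about 64% in these data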;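 also: ratio is the fluorescence rise from min to max over baseline after thallium stimulus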
# KCNK3 uninduced = counter-screen for KCNK3 inhibitors: effect in non-induced cells; AID 651747; non-induced KCNK3 parental cells, FluxOR thallium flux; hits give low values; shares compounds with KCNK3 inh; thallium flux ratio (lower = more inhibition) at 10 µM; hit rate 40% among 2,400;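 active = thallium flux ratio, averaged over three wells, more than 5 SD below the buffer control mean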;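 also: host cells are CHO cells without KCNK3 induction; ratio is peak minus trough fluorescence over baseline then normalized to buffer controls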
# Starred values were filed as active, the others as inactive; i = inactive; / = no result shown.
SMILES,KCNK9 inh,hERG protect,Kir21 block,KCNK3 inh,KCNQ1 inh,KCNQ1 act,KCNK3 inh conf,KCNK3 uninduced
CCNc1nc(Oc2ccc(C#N)cc2)cc(C(F)(F)F)n1,i,-10,0.18,i,i,i,/,/
c1ccc(-c2nc(-c3ccco3)n3ccccc23)cc1,i,-12,0,-9.7*,i,i,116*,0.15*
O=c1[nH]c(NCCO)nc2c1C1(CCCC1)Cc1ccccc1-2,i,-16,-1.5,i,i,i,/,/
Cc1ccc(NC(=O)CCNS(=O)(=O)c2ccc(Br)s2)cc1,i,-2,-0.22,i,i,i,/,/
O=S(=O)(c1cccc(Cl)c1Cl)N1CCCCC1,i,-18,-0.79,i,i,i,/,/
CCCOc1ccc(C2NC(=S)NC(C)=C2C(=O)c2ccccc2)cc1OC (configuration not stated),i,-11,-0.05,-9.8*,i,i,97*,i
CN(C)S(=O)(=O)c1ccc(N2CCCC2)c(C(=O)Nc2ccccc2)c1,i,-11,1.9,i,i,i,/,/
CCCN1CCc2c(sc(NC(=O)c3ccc(S(=O)(=O)N4CCN(C(=O)OCC)CC4)cc3)c2C(N)=O)C1,i,-20,-3.1,-11*,6*,i,125*,0.093*
C/C(=N\NS(=O)(=O)c1ccc(C)cc1)c1cc2ccccc2oc1=O,i,-4,0.86,i,i,i,/,/
CCC(C)NS(=O)(=O)c1ccc(S(=O)(=O)N2CCCC3(CCCCC3)C2)cc1 (configuration not stated),i,-10,-2.4,-9*,i,i,118*,0.14*
CC(=O)Nc1ccc(S(=O)(=O)N2CCCc3ccccc32)cc1,i,-12,-0.83,i,i,i,/,/
O=C(Nc1cscc1S(=O)(=O)c1ccc(Cl)cc1)c1ccccc1Cl,i,-11,-0.71,i,i,i,/,/
Cc1ccc(C)c(Nc2cc(C(=O)NCc3cccnc3)c3ccccc3n2)c1,-7.9*,-16,-0.85,-8.9*,i,i,87*,i
CCN(CC(=O)Nc1cc(S(=O)(=O)N2CCOCC2)ccc1Cl)Cc1ccccc1,/,/,/,i,/,/,/,/
COc1ccc(C(=O)C2CCCN(C(=O)c3ccc(F)cc3)C2)cc1OC (configuration not stated),i,-12,0.04,i,i,i,/,/
CC(Oc1ccc(F)cc1)C(=O)Nc1sc2c(c1C(=O)NCc1cccnc1)CCCC2 (configuration not stated),i,-10,-0.1,-8.9*,i,i,113*,i
CSc1nsc(/C=C/Nc2ccc(C)c(C)c2)c1C#N,i,-8,-0.5,i,i,i,/,/
CCOc1cc(/C=N/NC(=O)C(O)(c2ccccc2)c2ccccc2)ccc1OC(=O)c1ccco1,i,-14,-0.43,-8.8*,i,i,83*,i
COc1cccc(-c2cc(C(=O)O)[nH]n2)c1,i,-7,0,i,i,i,/,/
CC1CCN(c2ccc3c(c2)S(=O)(=O)c2cccc(C(=O)NCc4ccc(F)cc4)c2C3=O)CC1,/,/,/,i,/,/,/,/
Cc1c([N+](=O)[O-])cnc(Sc2ccccc2)c1[N+](=O)[O-],i,-4,-1.2,i,i,i,/,/
c1ccc(SCc2cc(-c3ccccc3)no2)cc1,i,-9,-0.85,-10*,i,i,100*,i
Cc1ccc2nc(-c3ccc(NC(=S)NC(=O)C(C)C)cc3)sc2c1,i,-7,-1.1,i,i,i,/,/
CC(=O)Oc1c(I)cc(I)cc1C(=O)Nc1ccc(Cl)cc1,i,-16,0.83,-11*,7*,i,123*,0.13*
Cc1c(Cc2ccc3c(c2)OCO3)sc(NC(=O)C2CC2)c1C(N)=O,i,-11,-0.03,i,i,i,/,/
SMILES,KCNK9 inh,hERG protect,Kir21 block,KCNK3 inh,KCNQ1 inh,KCNQ1 act,KCNK3 inh conf,KCNK3 uninduced
Cc1cccc2c1-c1sc(C(=O)N3CCCCC3)cc1CO2,i,-6,1.6,-12*,i,i,90*,i
CCc1cccc(OCCCCNCCOC)c1,i,-10,-0.22,i,i,i,/,/
Cc1ccc(-c2cc(C(=O)Nc3cccnc3)c3ccccc3n2)s1,i,-26,-1.1,-12*,i,i,100*,0.13*
O=C(CNC(=O)c1cccc(F)c1)OCCOc1cccc(Cl)c1,i,-17,1.1,-8.7*,i,i,104*,i
O=C(/C=C/c1ccccc1)NC(=S)Nc1ccc(N2CCOCC2)c(Cl)c1,i,-11,0.74,i,i,i,/,/
C/C(=N\NC(=O)c1nn(C)c(C)c1Br)c1ccc(NC(=O)c2ccc(C)s2)cc1,i,-6,0.04,-8.8*,i,i,101*,i
CC(=O)Nc1ccc2c(c1)Cc1ccc(Cl)cc1-2,/,/,/,i,/,/,/,/
CCOC(=O)C1=C(C)NC2=C(C(=O)c3ccccc32)C1c1cccc2ccccc12 (configuration not stated),i,-4,-1.5,-11*,i,i,113*,0.15*
O=C(Cn1c(CO)nc2ccccc21)Nc1cc(C(F)(F)F)ccc1N1CCOCC1,i,-6,-0.37,-10*,i,i,66*,i
CN(C)C(=O)CN1CCN(Cc2nc(CC3CC3)no2)CC1,i,-12,-1.7,i,i,i,/,/
CCOC(=O)c1cc2sccc2n1CC(=O)c1ccc2c(c1)OCCO2,i,-5,-0.41,-9.5*,i,i,89*,i
Cc1cccc(-n2c(SCc3ccc([N+](=O)[O-])cc3)nnc2-c2c[nH]c3ccccc23)c1,i,-18,-0.27,-11*,i,i,108*,0.15*
CSCC[C@H](NC(=O)c1ccc(Cl)c(S(=O)(=O)N2CCCC2)c1)c1nc2ccccc2[nH]1,i,0,-0.09,-11*,i,i,107*,i
CC1=C(C(=O)OC2CCCCCC2)C(c2ccc(C)o2)C2=C(CCCC2=O)N1 (configuration not stated),i,-4,-0.27,i,i,i,/,/
Cc1c(N2CCCC2)cc2c(c1NC(=O)c1ccccc1Cl)C(C)(C)CC2(C)C,i,-9,0.81,-9.3*,i,i,114*,0.13*
